Key:
[1] = system: MOLM-13; experiment: Cytotoxicity of antioxidants; type: cell-based; conditions: 72-hour treatment
How it was run: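 Each antioxidant (GSH, GSSG, tocopherol, ascorbate) was dissolved in sterile water and applied alone to MOLM-13 cells.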

[2] = target: T1, human glutathione reductase (GSR) (Homo sapiens, UniProt P00390); experiment: Differential scanning fluorometry; type: binding; conditions: 5 μM GSR, 20 μM compound
T1 sequence (P00390 44-522): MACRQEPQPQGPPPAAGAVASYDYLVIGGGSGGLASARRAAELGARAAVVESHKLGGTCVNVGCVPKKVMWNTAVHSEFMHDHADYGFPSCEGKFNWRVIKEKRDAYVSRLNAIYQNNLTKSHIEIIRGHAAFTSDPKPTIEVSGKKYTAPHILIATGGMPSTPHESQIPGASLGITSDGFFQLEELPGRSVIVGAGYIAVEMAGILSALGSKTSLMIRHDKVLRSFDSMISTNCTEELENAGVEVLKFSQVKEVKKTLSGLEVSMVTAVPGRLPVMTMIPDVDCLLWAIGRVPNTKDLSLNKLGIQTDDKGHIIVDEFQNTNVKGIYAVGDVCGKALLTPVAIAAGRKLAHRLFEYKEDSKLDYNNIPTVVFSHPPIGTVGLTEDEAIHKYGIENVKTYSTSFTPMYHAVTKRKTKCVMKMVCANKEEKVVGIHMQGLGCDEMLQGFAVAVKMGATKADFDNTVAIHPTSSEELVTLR
How it was run: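 Human GSR (5 µM final), compound (20 µM final) and 5X SYPRO Orange were combined in 20 mM HEPES pH 7.4, 100 mM NaCl, 1% DMSO. Controls: no protein, compound fluorescence, plate autofluorescence, plus 2-AAPA as positive control. Plates were heated from 25 to 95 °C at 1-min steps with FRET-channel readout. Tm was taken from the dRFU derivative, and significance was tested by Student's t-test.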

Row | Molecule | concentrations at which antioxidant is toxic to MOLM-13 [1] | toxicity of exogenously supplemented antioxidant to MOLM-13 (in words) [1] | other results
1 | Cc1c(C)c2c(c(C)c1O)CC[C@@](C)(CCC[C@H](C)CCC[C@H](C)CCCC(C)C)O2 [tocopherol] | higher than 62.5 μM | – | –
2 | oxidized glutathione [GSSG] | – | not toxic | –
3 | CC(=O)NC(CSC(=S)Nc1ccc(NC(=S)SCC(NC(C)=O)C(=O)O)cc1)C(=O)O (centres unmarked) [Compound 2-AAPA, 2-AAPA] | – | – | change in melting temperature (Tm) of GSR [2]: significantly changed the melting temperature
4 | O=C1O[C@H]([C@@H](O)CO)C(O)=C1O [ascorbate] | > 15.63 µM | – | –
5 | N[C@@H](CCC(=O)N[C@@H](CS)C(=O)NCC(=O)O)C(=O)O [GSH, reduced glutathione] | – | not toxic | –
